From ChEMBL document CHEMBL1681762, “Application of plant allylpolyalkoxybenzenes in synthesis of antimitotic phenstatin analogues” (2011)

Experiments:
Format in all cases: functional
Paracentrotus lividus [1] = assay: Antiproliferative activity against sea urchin embryo assessed as cleavage alteration after 10 to 15 mins fertilization 45 to 60 mins before first mitotic cycle completion
How it was run: (§1)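 Phenotypic in vivo assay on fertilized sea urchin eggs, scored for cleavage alteration or arrest. Reported value is the effective threshold concentration (EC), from duplicate measurements.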

Paracentrotus lividus [2] = assay: Antiproliferative activity against sea urchin embryo assessed as cleavage arrest after 10 to 15 mins fertilization 45 to 60 mins before first mitotic cycle completion; how it was run: as §1
Paracentrotus lividus [3] = assay: tubulin-destabilizing activity in sea urchin embryo assessed as embryo spinning treated immediately 8 to 10 hrs after fertilization
How it was run: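 Free-swimming sea urchin blastulae were treated and monitored for behavioural change. Reported value is the effective threshold concentration (EC), from duplicate measurements.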

| Compound | EC (Paracentrotus lividus [1]) | EC (Paracentrotus lividus [2]) | EC (Paracentrotus lividus [3]) |
| --- | --- | --- | --- |
| COc1ccc(C(=O)c2cc3c(c(OC)c2OC)OCO3)cc1O | 1 µM | 4 µM | >5 µM |
| COc1ccc(C(=O)c2cc(OC)c3c(c2OC)OCO3)cc1O | 2 µM | >4 µM | >5 µM |
| COc1ccc(C(=O)c2cc(OC)c3c(c2)OCO3)cc1O | 0.001 µM | 0.01 µM | 0.1 µM |
| COc1ccc(C(=O)c2cc(OC)c(OC)c(OC)c2OC)cc1O | 2 µM | >4 µM | >5 µM |
| COc1ccc(C(=O)c2ccc3c(c2)OCCO3)cc1O | 0.1 µM | 0.2 µM | >5 µM |
| COc1ccc(C(=O)c2ccc3c(c2)OCCO3)cc1 | 0.5 µM | 1 µM | >5 µM |
| COc1ccc(/C=C\c2cc(OC)c(OC)c(OC)c2)cc1O [COMBRETASTATIN A4] | 0.002 µM | 0.01 µM | 0.05 µM |
| COc1ccc(/C=C\c2cc(OC)c3c(c2)OCO3)cc1O [Combretastatin A-2] | 0.002 µM | 0.01 µM | 0.05 µM |
| COc1ccc(C(=O)c2cc(OC)c(OC)c(OC)c2)cc1O [PHENSTATIN] | 0.01 µM | 0.05 µM | 0.5 µM |
